Measured values collected from several papers.
Compare with care: the assays were run in different laboratories.
PIK3CA I800L: Phosphatidylinositol 4,5-bisphosphate 3-kinase catalytic subunit alpha isoform (PIK3CA, Homo sapiens, UniProt P42336, I800L)
PIK3CA: Phosphatidylinositol 4,5-bisphosphate 3-kinase catalytic subunit alpha isoform (PIK3CA, Homo sapiens, UniProt P42336)
PIK3CA E542K: Phosphatidylinositol 4,5-bisphosphate 3-kinase catalytic subunit alpha isoform (PIK3CA, Homo sapiens, UniProt P42336, E542K)
PIK3CA M1043I: Phosphatidylinositol 4,5-bisphosphate 3-kinase catalytic subunit alpha isoform (PIK3CA, Homo sapiens, UniProt P42336, M1043I)
PIK3CA H1047L: Phosphatidylinositol 4,5-bisphosphate 3-kinase catalytic subunit alpha isoform (PIK3CA, Homo sapiens, UniProt P42336, H1047L)
PIK3CA H1047Y: Phosphatidylinositol 4,5-bisphosphate 3-kinase catalytic subunit alpha isoform (PIK3CA, Homo sapiens, UniProt P42336, H1047Y)
PIK3CA E545A: Phosphatidylinositol 4,5-bisphosphate 3-kinase catalytic subunit alpha isoform (PIK3CA, Homo sapiens, UniProt P42336, E545A)
PIK3CA Q546K: Phosphatidylinositol 4,5-bisphosphate 3-kinase catalytic subunit alpha isoform (PIK3CA, Homo sapiens, UniProt P42336, Q546K)

Compound	target	observed	technique	concentration	remaining binding
C[C@H]1CCN(c2nccc(-c3cnn4ncccc34)n2)C1	PIK3CA I800L	binding		1 µM	95%
COc1ncc2cc3ccccc3nc2c1C#N	PIK3CA	cell-free assay	competition with immobilised ligand	5 µM	100%
CN(c1nccc(-c2cnn3ncccc23)n1)C1CC1	PIK3CA E542K	binding		1 µM	56%
O=C(NCCCC1CCCCC1)c1ccc(CNC(=O)c2cnn(-c3ccccc3)c2C(F)(F)F)cc1	PIK3CA M1043I	cell-free assay	competition with immobilised ligand	0.1 µM	68%
c1cncc(-c2cccc(Nc3nccc(NC4CCCCC4)n3)c2)c1	PIK3CA H1047L	binding	competition with immobilised ligand	10 µM	100%
O=C(c1ccc(Nc2ncc(Cl)c(-c3ccc(Cl)s3)n2)cc1)N1CCC(N2CCCC2)CC1	PIK3CA H1047Y	binding	competition with immobilised ligand	1 µM	100%
CNC(=O)[C@@H]1CC[C@@H](n2c(-c3ccc4cnccc4c3)nc3ccc(C(=O)NCc4cccc(C(N)=O)c4)cc32)C1	PIK3CA H1047Y	binding	competition with immobilised ligand	1 µM	100%
CCN1CCN(Cc2ccc(C(=O)Nc3ccc(C)c(Oc4ccc5c(c4)CC(=O)N5)c3)cc2C(F)(F)F)CC1	PIK3CA H1047Y	binding	competition with immobilised ligand	1 µM	100%
O=C(Nc1c[nH]nc1C(=O)NC1CCNCC1)c1cc(F)cc(F)c1	PIK3CA E545A	binding	competition with immobilised ligand	1 µM	100%
N[C@H]1CCN(c2nccc(-c3cnn4ncccc34)n2)C1	PIK3CA M1043I	binding		1 µM	91%
O=C(Nc1cccnn1)N1CC(C/C=C/c2cncc(Oc3ccc(C(F)(F)F)cn3)n2)C1	PIK3CA I800L	cell-free assay	competition with immobilised ligand	1 µM	91%
C[C@@H](c1ccc(-n2cnc3c(N)ncnc32)cc1)N1CCc2nn(C)c(Cc3ccccc3)c2C1=O	PIK3CA	binding	competition with immobilised ligand	0.1 µM	82%
CO[C@@H](C)c1c(Nc2ccc([C@H](N(C)C(=O)C3CCS(=O)(=O)CC3)C(F)(F)F)cc2)cnc2cc(Cl)nn12	Phosphatidylinositol 4,5-bisphosphate 3-kinase catalytic subunit alpha isoform (PIK3CA, Homo sapiens, UniProt P42336, E545K)	binding	competition with immobilised ligand	1 µM	48%
Cc1ccc(NC(=O)c2ccc(CN3CCN(C)CC3)cc2)cc1Nc1nccc(-c2cccnc2)n1	PIK3CA	cell-free assay	competition with immobilised ligand	0.1 µM	100%
COc1cnc(Nc2cccc(S(N)(=O)=O)c2)nc1N1CCN(c2ccccc2)CC1	PIK3CA Q546K	binding	competition with immobilised ligand	1 µM	70%
COc1ccnn2ncc(-c3ccnc(N(C)C)n3)c12	PIK3CA M1043I	binding		1 µM	100%
O=C(N[C@H]1CCCCC/C=C\C2C[C@@]2(C(=O)O)NC(=O)[C@@H]2C[C@@H](Oc3ccncc3)CN2C1=O)OC1CCCC1 (stereo partly drawn)	PIK3CA E542K	binding	competition with immobilised ligand	1 µM	96%
Cc1cnn2ncc(-c3ccnc(N(C)C)n3)c2c1	PIK3CA Q546K	binding		1 µM	5.1%
O=c1nc(-c2ccccn2)sc2ccccc12	PIK3CA E545A	cell-free assay	competition with immobilised ligand	1 µM	92%
CC1CCCN1c1nccc(-c2cnn3ncccc23)n1 (stereo not drawn)	PIK3CA H1047L	binding		1 µM	100%
Cc1c[nH]c2nccc(Oc3c(F)cc(Nc4cc(Cl)nc(N)n4)cc3F)c12	PIK3CA H1047Y	cell-free assay	competition with immobilised ligand	0.1 µM	83%
O=C(NCCCN1CCOCC1)c1ccc(Nc2ncc(Cl)c(-c3ccc(Cl)s3)n2)cc1	PIK3CA H1047L	binding	competition with immobilised ligand	1 µM	100%
CN(C)C(=O)Cn1cc(-c2nc([C@@](C)(c3ccc(-c4cnc(N)nc4)cc3)C3CC3)no2)cn1	PIK3CA Q546K	cell-free assay	competition with immobilised ligand	1 µM	95%
O=C(NCC1CCOCC1)c1n[nH]cc1NC(=O)c1c(F)cccc1F	PIK3CA H1047Y	binding	competition with immobilised ligand	1 µM	100%
